No end group written: not given here.

On the set-up of the data set: species or system Kunming mice. The note with it: mouse, in vivo, iv, 5 mg/kg. In short, it runs like this: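 Kunming mice (10 weeks, 18–22 g), two groups of six; free or nanoparticle-loaded peptide at matched peptide dose by tail-vein injection. Tail-vein blood (20 μL) drawn at intervals into heparinized micropipettes and mixed with PBS; residue taken up in 50% acetonitrile/0.1% TFA. C18 HPLC at 40°C, water/acetonitrile (0.1% TFA) gradient, 280 nm, thymopentin internal standard; plasma calibration 0.195313–25 μg/mL, 1/x2 weighting. Noncompartmental analysis; mean ± SD.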

As to “HSDAVFTDNYTRLRKQVAAKKYLQSIKNKRY-NH2 (C-terminus assumed) [BAY 55-9837]”, the AUC(0-t) is 2.68 ± 0.16 µg·h/mL, the clearance was 0.733 mL/min and the half-life was 19.2 ± 3.6 min.

The values are drawn from PMC4207575 (International Journal of Nanomedicine, 2014).
